According to ChEMBL document CHEMBL1933006, “Mechanistic analysis of muraymycin analogues: a guide to the design of MraY inhibitors” (J Med Chem, 2011):
Converted amounts (≈) assume the structure as drawn. The source made the active and inactive calls. No cut-off for these calls is given here.

Columns and labels:
[1] = target: T1, Undecaprenyl-phosphate alpha-N-acetylglucosaminyl 1-phosphate transferase (Thermotoga maritima (strain ATCC 43589 / MSB8 / DSM 3109 / JCM 10099), UniProt Q9X1N5); assay: Inhibition of Thermotoga maritima WecA using radiolabeled UDP-[14C]GlcNAc as substrate after 30 mins
T1 sequence (Q9X1N5 whole entry): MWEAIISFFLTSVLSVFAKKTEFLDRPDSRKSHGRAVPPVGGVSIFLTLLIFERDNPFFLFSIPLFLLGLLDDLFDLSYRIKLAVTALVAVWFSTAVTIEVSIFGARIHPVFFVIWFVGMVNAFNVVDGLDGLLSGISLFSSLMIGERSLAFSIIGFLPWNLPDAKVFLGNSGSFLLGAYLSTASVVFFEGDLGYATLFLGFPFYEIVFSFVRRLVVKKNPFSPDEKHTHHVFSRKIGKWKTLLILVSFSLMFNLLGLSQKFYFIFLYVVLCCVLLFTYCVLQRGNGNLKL
In short: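 Purified Thermotoga maritima WecA was assayed at pH 8 (100 mM Tris-HCl, 10 mM MgCl₂, 1.1 mM C₅₅-P, 0.16 mM UDP-[¹⁴C]GlcNAc, 92.7 mM Triton X-100), final concentrations. The reaction was started by enzyme, run 30 min at 65 °C and stopped at 100 °C for 1 min. C₅₅-PP-GlcNAc was separated by TLC and scanned. IC50 was relative to a no-inhibitor control, mean of triplicates.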

[2] = target: T2, Phospho-N-acetylmuramoyl-pentapeptide-transferase (Bacillus subtilis (strain 168), UniProt Q03521); assay: Competitive inhibition of Bacillus subtilis MraY using UDP-MurNAc-pentapeptide as substrate after 30 mins by Lineweaver-Burk plot
T2 sequence (Q03521 whole entry): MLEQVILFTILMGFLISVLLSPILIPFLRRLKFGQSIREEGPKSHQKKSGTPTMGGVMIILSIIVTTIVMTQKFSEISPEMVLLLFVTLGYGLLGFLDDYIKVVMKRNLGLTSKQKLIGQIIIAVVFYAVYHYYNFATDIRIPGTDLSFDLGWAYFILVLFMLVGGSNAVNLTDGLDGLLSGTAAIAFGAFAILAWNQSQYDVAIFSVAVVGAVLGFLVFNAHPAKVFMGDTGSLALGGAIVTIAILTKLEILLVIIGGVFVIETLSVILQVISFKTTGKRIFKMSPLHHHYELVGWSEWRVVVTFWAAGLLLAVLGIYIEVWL
In short: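 B. subtilis MraY was assayed at pH 7.5 (100 mM Tris-HCl, 40 mM MgCl₂, 250 mM NaCl, 8.4 mM N-lauroylsarcosine), started by enzyme and run 30 min at 37 °C. Initial rates were taken at 0.25–1.5 mM UDP-MurNAc-[¹⁴C]pentapeptide, fixed 1 mM C₅₅-P, and several inhibitor levels. Lipid I was separated by TLC and scanned. Ki came from Lineweaver–Burk plots assuming a ping-pong Bi Bi mechanism.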

[3] = target: T2, Phospho-N-acetylmuramoyl-pentapeptide-transferase; assay: Noncompetitive inhibition of Bacillus subtilis MraY using […] as substrate after 30 mins by Lineweaver-Burk plot
Enterococcus faecalis [4] = assay: Antibacterial activity against vancomycin-resistant Enterococcus faecalis SR7914 after 20 hrs by broth microdilution method; type: functional; settings: SR7914, 20 h
In short: (§1)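 NCCLS broth microdilution in cation-adjusted Mueller–Hinton broth. Serial 2-fold compound dilutions were inoculated with 5 × 10⁴ CFU per 0.1 mL and incubated at 35 °C for 20 h before scoring the MIC.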

Enterococcus faecium [5] = assay: Antibacterial activity against vancomycin-resistant Enterococcus faecium SR7917 after 20 hrs by broth microdilution method; type: functional; settings: SR7917, 20 h; in short: as §1
Staphylococcus aureus [6] = assay: Antibacterial activity against methicillin-resistant Staphylococcus aureus isolate SR3637 after 20 hrs by broth microdilution method; type: functional; settings: isolate SR3637, 20 h; in short: as §1
Staphylococcus aureus [7] = assay: Antibacterial activity against methicillin-sensitive […] Staphylococcus aureus ATCC 29213 after 20 hrs by broth microdilution method; type: functional; settings: ATCC 29213, 20 h; in short: as §1
Enterococcus faecalis [8] = assay: Antibacterial activity against Enterococcus faecalis ATCC 29212 after 20 hrs by broth microdilution method; type: functional; settings: ATCC 29212, 20 h; in short: as §1
Enterococcus faecium [9] = assay: Antibacterial activity against Enterococcus faecium ATCC 19434 after 20 hrs by broth microdilution method; type: functional; settings: ATCC 19434, 20 h; in short: as §1
HepG2 = assay: Cytotoxicity against human HepG2 cells after 48 hrs by WST-8 assay; type: cell-based; settings: HepG2, 48 h
In short: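 HepG2 cells in DMEM with 10% FBS were seeded at 1 × 10⁴ cells/well and treated 24 h later with varying concentrations for 48 h. WST-8 reagent was then added for 1.5 h at 37 °C, and absorbance read at 450 nm. Percentage growth inhibition was calculated against untreated cells, and IC50 was derived. Tunicamycin served as positive control.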

Bacillus subtilis = assay: Antibacterial activity against Bacillus subtilis at 64 ug/ml; type: functional, organism-based

Row | SMILES | IC50 [1] | Ki [2] | Ki [3] | MIC (Enterococcus faecalis [4]) | MIC (Enterococcus faecium [5]) | MIC (Staphylococcus aureus [6]) | MIC (Staphylococcus aureus [7]) | MIC (Enterococcus faecalis [8]) | MIC (Enterococcus faecium [9]) | IC50 (HepG2) | Activity (Bacillus subtilis)
1 | CC(C)C[C@H](NC(=O)[C@@H](NC(=O)N[C@H](C(=O)O)C(C)C)[C@@H]1CCN=C(N)N1)C(=O)NCCCN[C@H](C(=O)O)[C@H](O[C@@H]1O[C@H](CN)[C@@H](O)[C@H]1O)[C@H]1O[C@@H](n2ccc(=O)[nH]c2=O)[C@H](O)[C@@H]1O [MURAMYCIN D2] | 1230 µM | 0.0076 µM | 0.0076 µM | – | – | – | – | – | – | – | –
2 | CCCCCCOc1ccc(-c2ccc([C@H](NC(=O)[C@@H](NC(=O)N[C@H](C(=O)O)C(C)C)[C@@H]3CCNC(=N)N3)C(=O)NCCCN[C@H](C(=O)O)[C@H](O[C@@H]3O[C@H](CN)[C@@H](O)[C@H]3O)[C@H]3O[C@@H](n4ccc(=O)[nH]c4=O)[C@H](O)[C@@H]3O)cc2)cc1 | – | – | – | 8 µg/mL (≈ 7.19 µM) | 4 µg/mL (≈ 3.6 µM) | 8 µg/mL (≈ 7.19 µM) | 4 µg/mL (≈ 3.6 µM) | 8 µg/mL (≈ 7.19 µM) | 4 µg/mL (≈ 3.6 µM) | > 100 µg/mL | –
3 | CC(C)C[C@H](NC(=O)[C@@H](NC(=O)N[C@H](C(=O)O)C(C)C)[C@@H]1CCNC(=N)N1)C(=O)NCCCN[C@H](C(=O)O)[C@H](O[C@@H]1O[C@H](CN)[C@@H](O)[C@H]1O)[C@H]1O[C@@H](n2ccc(=O)[nH]c2=O)[C@H](O)[C@@H]1O [MURAMYCIN D2] | – | – | – | > 64 µg/mL | > 64 µg/mL | > 64 µg/mL | > 64 µg/mL | > 64 µg/mL | > 64 µg/mL | – | inactive
4 | CCCCOc1ccc(-c2ccc(CC[C@H](NC(=O)[C@@H](NC(=O)N[C@H](C(=O)O)C(C)C)[C@@H]3CCNC(=N)N3)C(=O)NCCCN[C@H](C(=O)O)[C@H](O[C@@H]3O[C@H](CN)[C@@H](O)[C@H]3O)[C@H]3O[C@@H](n4ccc(=O)[nH]c4=O)[C@H](O)[C@@H]3O)cc2)cc1 | – | – | – | 64 µg/mL (≈ 57.5 µM) | 32 µg/mL (≈ 28.8 µM) | 32 µg/mL (≈ 28.8 µM) | 16 µg/mL (≈ 14.4 µM) | 16 µg/mL (≈ 14.4 µM) | 16 µg/mL (≈ 14.4 µM) | > 100 µg/mL | –
5 | CCCCCCCCCCCCCCC[C@H](NC(=O)[C@@H](NC(=O)N[C@H](C(=O)O)C(C)C)[C@@H]1CCNC(=N)N1)C(=O)NCCCN[C@H](C(=O)O)[C@H](O[C@@H]1O[C@H](CN)[C@@H](O)[C@H]1O)[C@H]1O[C@@H](n2ccc(=O)[nH]c2=O)[C@H](O)[C@@H]1O | 970 µM | 0.247 µM | 0.247 µM | 4 µg/mL (≈ 3.74 µM) | 2 µg/mL (≈ 1.87 µM) | 4 µg/mL (≈ 3.74 µM) | 2 µg/mL (≈ 1.87 µM) | 4 µg/mL (≈ 3.74 µM) | 4 µg/mL (≈ 3.74 µM) | – | –
6 | CC(C)C[C@@H](NC(=O)[C@@H](NC(=O)N[C@H](C(=O)O)C(C)C)[C@@H]1CCNC(=N)N1)C(=O)NCCCN[C@H](C(=O)O)[C@H](O[C@@H]1O[C@H](CN)[C@@H](O)[C@H]1O)[C@H]1O[C@@H](n2ccc(=O)[nH]c2=O)[C@H](O)[C@@H]1O | – | – | – | > 64 µg/mL | > 64 µg/mL | > 64 µg/mL | > 64 µg/mL | > 64 µg/mL | > 64 µg/mL | – | inactive
7 | CCCCCCCCCCCCCCC[C@@H](NC(=O)[C@@H](NC(=O)N[C@H](C(=O)O)C(C)C)[C@@H]1CCNC(=N)N1)C(=O)NCCCN[C@H](C(=O)O)[C@H](O[C@@H]1O[C@H](CN)[C@@H](O)[C@H]1O)[C@H]1O[C@@H](n2ccc(=O)[nH]c2=O)[C@H](O)[C@@H]1O | 1340 µM | 0.698 µM | 0.698 µM | 4 µg/mL (≈ 3.74 µM) | 0.25 µg/mL (≈ 0.234 µM) | 4 µg/mL (≈ 3.74 µM) | 2 µg/mL (≈ 1.87 µM) | 2 µg/mL (≈ 1.87 µM) | 0.5 µg/mL (≈ 0.467 µM) | > 100 µg/mL | –
8 | CC(C)C[C@@H](NC(=O)[C@@H](NC(=O)N[C@H](C(=O)O)C(C)C)[C@@H]1CCN=C(N)N1)C(=O)NCCCN[C@H](C(=O)O)[C@H](O[C@@H]1O[C@H](CN)[C@@H](O)[C@H]1O)[C@H]1O[C@@H](n2ccc(=O)[nH]c2=O)[C@H](O)[C@@H]1O | 1560 µM | 0.049 µM | 0.049 µM | – | – | – | – | – | – | – | –
9 | CC(C)[C@H](NC(=O)N[C@H](C(=O)N[C@@H](CCCCCCCc1ccc(-c2ccccc2)cc1)C(=O)NCCCN[C@H](C(=O)O)[C@H](O[C@@H]1O[C@H](CN)[C@@H](O)[C@H]1O)[C@H]1O[C@@H](n2ccc(=O)[nH]c2=O)[C@H](O)[C@@H]1O)[C@@H]1CCNC(=N)N1)C(=O)O | – | – | – | 16 µg/mL (≈ 14.4 µM) | 8 µg/mL (≈ 7.21 µM) | 4 µg/mL (≈ 3.6 µM) | 4 µg/mL (≈ 3.6 µM) | 4 µg/mL (≈ 3.6 µM) | 4 µg/mL (≈ 3.6 µM) | > 100 µg/mL | –
